Activity calls are given as the source filed them. No cut-off for these calls is given here.
Test system: not listed separately
Experiment: (§1) Activation of AMPK in rat liver assessed as SAMS peptide phosphorylation
Format: functional, tissue-based
Summary of the method: (§2)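 Kinase activity is read as phosphorylation of the SAMS peptide substrate. Substrate concentration is 20 in standard assays and 100 in additivity assays.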
For `COC(=O)c1c(O)c2c(-c3ccccc3)csc2[nH]c1=O`, the EC50 was 175 µM.
For `N#Cc1c(O)c2c(-c3ccc4c(c3)OCO4)csc2[nH]c1=O`, the EC50 was 20 µM.
`N#Cc1c(O)c2c(-c3ccc(Cl)cc3)csc2[nH]c1=O` gave an EC50 of 81 µM.
In the case of `COCOc1ccc(-c2csc3[nH]c(=O)c(C#N)c(O)c23)cc1`, the EC50 is reported as 8 µM.
In the case of `COc1cccc(-c2c(O)c3c(-c4ccccc4)csc3[nH]c2=O)c1`, the EC50 is reported as 180 µM.
Work on `N#Cc1c(O)c2c(-c3ccccc3)csc2[nH]c1=O` yielded an EC50 of 38 µM.
`N#Cc1c(O)c2c(-c3ccc(F)cc3)c(Br)sc2[nH]c1=O` showed an EC50 of 10 µM.
With `COC(=O)c1ccc(-c2csc3[nH]c(=O)c(C#N)c(O)c23)cc1` the EC50 was 55 µM.
`N#Cc1c(O)c2c(-c3cccc(O)c3)csc2[nH]c1=O` showed an EC50 of 38 µM.
For `N#Cc1c(O)c2c(-c3ccccc3)c(Br)sc2[nH]c1=O`, the EC50 was 5.8 µM.
Molecule `N#Cc1c(O)c2c(-c3ccccc3)c(Cl)sc2[nH]c1=O` has an EC50 of 3.7 µM.
For `O=c1[nH]c2scc(-c3ccccc3)c2c(O)c1-c1cccs1`, the EC50 was 183 µM.
`N#Cc1c(O)c2c(-c3ccc(F)cc3)csc2[nH]c1=O` showed an EC50 of 84 µM.
Molecule `N#Cc1c(O)c2c(-c3ccc(O)cc3)csc2[nH]c1=O` has an EC50 of 20 µM.
For `C=CCc1ccc(-c2csc3[nH]c(=O)c(C#N)c(O)c23)cc1`, the EC50 was 40 µM.
For `N#Cc1c(O)c2c(-c3ccc(O)cc3)c(Cl)sc2[nH]c1=O`, the EC50 was 2 µM.
With `O=c1[nH]c2scc(-c3ccccc3)c2c(O)c1Cl` the EC50 was 88 µM.
Work on `N#Cc1c(O)c2c(-c3ccc(Br)cc3)csc2[nH]c1=O` yielded an EC50 of 72 µM.

Species: Rattus norvegicus
Experiment: as §1
Format: functional, tissue-based
Summary of the method: as §2
In the case of `Cn1c(=O)c(C#N)c(N)c2c(-c3ccc(Br)cc3)csc21`, the Activity is reported as “inactive”.
In the case of `N#Cc1c(O)c2c(-c3ccccc3)c([N+](=O)[O-])sc2[nH]c1=O`, the Activity is reported as “inactive”.
In the case of `N#Cc1c(O)c2c(-c3ccccc3)c(-c3ccccc3O)sc2[nH]c1=O`, the Activity is reported as “inactive”.
With `COc1c(C#N)c(=O)[nH]c2scc(-c3ccccc3)c12` the Activity was “inactive”.
In the case of `O=c1[nH]c2scc(-c3ccccc3)c2c(O)c1-c1ccccc1`, the Activity is reported as “inactive”.
In the case of `O=c1cc(O)c2c(-c3ccccc3)csc2[nH]1`, the Activity is reported as “inactive”.
In the case of `CN(C)c1c(O)c2c(-c3ccccc3)csc2[nH]c1=O`, the Activity is reported as “inactive”.
With `Cn1c(=O)c(C#N)c(O)c2c(-c3ccc(Cl)cc3)csc21` the Activity was “inactive”.
With `Cn1c(=O)c(C#N)c(O)c2c(-c3ccc(Br)cc3)c(F)sc21` the Activity was “inactive”.
With `Cn1c(=O)c(C#N)c(O)c2c(-c3ccccc3)csc21` the Activity was “inactive”.

— ChEMBL document CHEMBL1148018, “Discovery and SAR development of thienopyridones: a class of small molecule AMPK activators” (Bioorg Med Chem Lett, 2007)
